The list is not random: actives were taken first. Their share in the collection is about 2.3%.
TRPC4 inh = inhibitors of mouse TRPC4 channel, primary screen, Fluo4 calcium, HEK293 TRPC4beta/mu-opioid cells. 300,000 tested, 0.39% active. B-score at 10 µM. AID 2247, 2010. DAMGO-evoked Fluo4 calcium flux; stronger effect = lower value. Short transient receptor potential channel 4 (Mus musculus), Q9QUQ5;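 active = B-score over 3 SD under the library average, no early fluorescence shift, positive overall ratio signal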
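Assay system: Stable TRPC4beta/mu-opioid receptor HEK293 cells | Reagent: DAMGO in two steps, submaximal then maximal | Compound dosing: Single concentration per test compound | Signal: Fluo4 Ca2+ flux fluorescence | Evaluation: Per-well B score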
TRPC4 potent = positive allosteric modulators of TRPC4, primary screen, cell-based, mouse TRPC4beta, HEK293 mu-opioid, Fluo-4 calcium; DAMGO EC20, Fluo-4 Ca2+ flux; stronger effect = higher value; 310,000 tested, 0.42% active; AID 2227, 2009; B-score at 10 µM;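 active = B-score of calcium response area above 5 SD of library B-scores, with initial fluorescence ratio within 5 SD of library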
TRPC6 inh = mouse TRPC6 channel inhibitors, primary screen, cell-based, HEK293, membrane potential dye; 310,000 tested, 1.1% active; AID 2553, 2010; ACh-evoked depolarization; stronger effect = lower value; B-score at 10 µM;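 active = B-score under library mean minus 3 SD, initial fluorescence not abnormally high, positive integrated signal ratio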;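 note: B-score derived from integrated fluorescence ratio over the kinetic read; more negative B-score means stronger inhibition of depolarization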
Target sequence (Q61143 whole entry, looked up): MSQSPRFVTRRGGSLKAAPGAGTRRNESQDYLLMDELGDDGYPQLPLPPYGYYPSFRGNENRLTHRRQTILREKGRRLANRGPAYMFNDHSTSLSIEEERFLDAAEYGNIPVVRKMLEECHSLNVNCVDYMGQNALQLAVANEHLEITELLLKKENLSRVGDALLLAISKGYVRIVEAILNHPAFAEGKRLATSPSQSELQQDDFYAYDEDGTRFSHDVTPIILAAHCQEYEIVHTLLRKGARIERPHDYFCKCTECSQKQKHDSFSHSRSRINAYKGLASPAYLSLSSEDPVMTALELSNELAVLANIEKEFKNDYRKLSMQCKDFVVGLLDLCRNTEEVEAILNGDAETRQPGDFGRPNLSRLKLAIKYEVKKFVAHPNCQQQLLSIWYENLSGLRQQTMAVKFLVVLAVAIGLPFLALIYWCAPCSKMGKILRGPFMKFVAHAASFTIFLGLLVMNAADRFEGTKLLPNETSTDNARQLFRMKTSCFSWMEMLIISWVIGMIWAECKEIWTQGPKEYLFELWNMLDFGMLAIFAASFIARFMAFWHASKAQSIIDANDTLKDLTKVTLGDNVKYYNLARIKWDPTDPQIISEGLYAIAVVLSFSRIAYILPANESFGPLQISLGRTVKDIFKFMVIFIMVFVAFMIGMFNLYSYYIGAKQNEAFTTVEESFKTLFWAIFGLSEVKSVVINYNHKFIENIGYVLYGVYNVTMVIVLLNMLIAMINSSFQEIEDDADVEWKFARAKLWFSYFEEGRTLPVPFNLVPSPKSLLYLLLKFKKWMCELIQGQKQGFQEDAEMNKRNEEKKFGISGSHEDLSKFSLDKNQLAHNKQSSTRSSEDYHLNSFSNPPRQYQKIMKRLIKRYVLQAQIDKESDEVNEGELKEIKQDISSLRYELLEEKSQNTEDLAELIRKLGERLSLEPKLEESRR
TRPC4 act = activators of mouse TRPC4 channel, primary screen, Fluo4 calcium, HEK293 TRPC4beta/mu-opioid cells | Fluo4 calcium fluorescence; stronger effect = higher value | Short transient receptor potential channel 4 (Mus musculus), Q9QUQ5 | 310,000 tested, 0.49% active | AID 2237, 2010 | B-score at 10 µM;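 active = B-score above 5 SD of library B-scores, and initial fluorescence ratio not above library mean plus 5 SD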;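 note: positive B-score marks a calcium rise read as TRPC4 activation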
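Assay system: HEK293 stable line with TRPC4beta plus mu-opioid receptor. Times: dye 45 min RT, read 110 s. Measured by: kinetic Fluo4 calcium fluorescence. Measure: B score of integrated ratio. Controls: assay buffer as low control, maximal DAMGO as high control.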
TRPC6 activator = mouse TRPC6 channel activators, primary screen, cell-based, HEK293, membrane potential dye; B-score at 10 µM; 310,000 tested, 0.13% active; Short transient receptor potential channel 6 (Mus musculus), Q61143; HEK293-TRPC6 membrane potential dye fluorescence; stronger effect = higher value;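 active = B-score of the integrated fluorescence ratio above library mean plus 3 SD, and starting fluorescence ratio within library mean plus 5 SD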;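 note: higher score means more depolarization so channel activation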
TRPC4 spec 2 = mouse TRPC4 off-target activity of TRPC6 inhibitors, second screen. shares compounds with TRPC6 inh. HEK293 TRPC4/MOR, membrane potential dye fluorescence; channel activated by saturating DAMGO dose. inhibition, % at 10 µM. 920 tested, 42% active. AID 2776;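 active = compounds whose fluorescence signal differed from control wells by over 3 SD, either direction, in both duplicate plates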
TRPC4 spec = mouse TRPC4 modulation by TRPC6 hits, confirmation, selectivity assay for TRPC6 inhibitor project, cell-based, HEK293 TRPC4/mu-opioid, membrane potential dye; shares compounds with TRPC6 inh; membrane potential fluorescence; activity change, negative = inhibition, % at 10 µM; 920 tested, 61% active; AID 2777, 2010;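 active = rise or fall in signal beyond 3 SD of buffer-only wells in both replicate plates, either sign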;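 note: integrated kinetic ratio of fluorescence range over baseline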
HEK293 MPD ctr 2-1 = nonspecific membrane potential effects, parental HEK293, confirmation, counter-screen for TRPC6 inhibitor project, cell-based, second counter screen; 920 tested, 31% active; AID 2779, 2010; signal change vs control, % at 10 µM; shares compounds with TRPC6 inh; parental HEK293 membrane potential dye fluorescence; maximal acetylcholine challenge after compound addition;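 active = membrane potential signal moving either way by over 3 SD of the maximum-effect control, in both duplicate plates, meaning non-specific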
HEK293 MPD ctr-1 = membrane potential modulation in parental HEK293, confirmation, counter-screen for TRPC6 inhibitor project, cell-based; shares compounds with TRPC6 inh; parental HEK293 membrane potential dye fluorescence; membrane potential signal change, % at 10 µM; 920 tested, 60% active; AID 2780, 2010;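 active = membrane potential signal shifting up or down by more than 3 SD of buffer-only wells, on both duplicate plates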
HEK293 MPD ctr-2 = parental HEK293 membrane potential modulation, confirmation, counter-screen for TRPC6 modulator project, cell-based; shares compounds with TRPC6 inh; membrane potential dye fluorescence; membrane potential signal change, % at 10 µM; 2,400 tested, 51% active; AID 488924, 2010;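 active = membrane potential signal moves up or down beyond 5 SD from buffer-only wells, on both duplicate plates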
HEK293 MPD ctr 2-2 = second check of TRPC6 modulator effects in parental HEK293 cells; shares compounds with TRPC6 inh; membrane potential dye fluorescence; after compound, maximal acetylcholine stimulation; inhibition, % at 10 µM; 2,400 tested, 14% active; AID 488926;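 active = membrane potential signal drops by more than 5 SD from the mean control signal, in both duplicate plates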
TRPC4/MOR mod = TRPC4 modulation by TRPC6 hit compounds, confirmation, selectivity assay for TRPC6 modulator project, cell-based, HEK293 TRPC4/mu-opioid, membrane potential dye, mouse | 2,400 tested, 69% active | shares compounds with TRPC6 inh | membrane potential fluorescence | AID 488927, 2010 | percent change from control (negative = decrease, positive = increase), % at 10 µM;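 active = membrane potential signal moved up or down beyond 5 SD of buffer control wells, in both duplicate plates, actives on both sides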
TRPC4 ctr inh 2 = second selectivity test of TRPC6 modulators against mouse TRPC4 | shares compounds with TRPC6 inh | inhibition, % at 10 µM | HEK293 TRPC4/mu-opioid, membrane potential dye fluorescence; stimulated with maximal-effect DAMGO | AID 488928 | 2,400 tested, 55% active;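 active = drop in membrane potential signal beyond 5 SD of the control wells in both duplicate plates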;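 note: TRPC4 counter screen for TRPC6 hits run under conditions tuned for TRPC6 not TRPC4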
TRPC6 block conf = mouse TRPC6 channel inhibitors, confirmation, HEK293 cells, membrane potential dye, duplicate; 3,300 tested, 43% active; ACh-evoked depolarization; inhibition, % at 10 µM; shares compounds with TRPC6 inh;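 active = fluorescence ratio falls more than 5 SD below the full-stimulation control mean, in both duplicate runs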;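 note: integrated fluorescence ratio of peak minus minimum over baseline after agonist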
TRPC6 act confirm = mouse TRPC6 channel activators, confirmation, HEK293 cells, membrane potential dye, duplicate | 2,800 tested, 11% active | activation, % at 10 µM | shares compounds with TRPC6 inh | HEK293-TRPC6 membrane potential dye fluorescence, FDSS;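 active = ratio signal rise beyond 5 SD above unstimulated control wells' mean, seen in both duplicate runs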
Hits are given with their value.

Screening CCc1ccc(S(=O)(=O)/N=C2\C=C(Nc3ccc(C(=O)O)cc3)C(=O)c3ccccc32)cc1 returned TRPC4 inh inactive, TRPC4 potent inactive, TRPC6 inh -6.89, TRPC4 act inactive, TRPC6 activator inactive, HEK293 MPD ctr-2 -119.5%, HEK293 MPD ctr 2-2 inactive, TRPC4/MOR mod -26.0%, TRPC4 ctr inh 2 68.0%, TRPC6 block conf 36.0% and TRPC6 act confirm inactive.
For CCCn1c(=NC(=O)c2ccco2)c(C(=O)OCC)cc2c(=O)n3ccccc3nc21 the results were TRPC4 inh inactive, TRPC4 potent inactive, TRPC6 inh inactive, TRPC4 act inactive and TRPC6 activator inactive.
`CCN(CC)CCOC(=O)C1c2ccccc2Oc2ccccc21` gave TRPC4 inh inactive, TRPC4 potent inactive, TRPC6 inh -9.97, TRPC4 act inactive, TRPC6 activator inactive, TRPC4 spec 2 inactive, TRPC4 spec 7.9%, HEK293 MPD ctr 2-1 28.5%, HEK293 MPD ctr-1 6.7% and TRPC6 block conf 81.4%.
For O=C(NCCc1ccccc1)c1ccc(Cl)c(S(=O)(=O)N2CCCC2)c1 the results were TRPC4 inh inactive, TRPC4 potent inactive, TRPC6 inh inactive, TRPC4 act inactive and TRPC6 activator inactive.
`Nc1nc(F)nc2c1ncn2[C@@H]1O[C@H](CO)[C@@H](O)[C@H]1O` gave TRPC4 inh inactive, TRPC4 potent inactive, TRPC6 inh inactive, TRPC4 act inactive and TRPC6 activator inactive.
For CCN1CCN(c2ncnc3scc(-c4ccc(C)c(C)c4)c23)CC1 the results were TRPC4 inh inactive, TRPC4 potent inactive, TRPC6 inh inactive, TRPC4 act inactive and TRPC6 activator inactive.
Screening CCCN(CCC)CCCNC(=S)Nc1ccc2nc(N3CCN(CC)CC3)cc(C)c2c1 returned TRPC4 inh inactive, TRPC4 potent inactive, TRPC6 inh inactive, TRPC4 act inactive and TRPC6 activator inactive.
O=C(Nc1cccnc1)c1cnn2cccnc12 was read as TRPC4 inh inactive, TRPC4 potent inactive, TRPC6 inh -5.2, TRPC4 act inactive, TRPC6 activator inactive, HEK293 MPD ctr-2 -96%, HEK293 MPD ctr 2-2 inactive, TRPC4/MOR mod -10%, TRPC4 ctr inh 2 inactive, TRPC6 block conf inactive and TRPC6 act confirm inactive.
Screening CCOC(=O)c1c2n(c3c(NCc4ccccc4)ncnc13)CCCC2 returned TRPC4 inh inactive, TRPC4 potent inactive, TRPC6 inh -5.2, TRPC4 act inactive, TRPC6 activator inactive, HEK293 MPD ctr-2 -94%, HEK293 MPD ctr 2-2 66%, TRPC4/MOR mod -16%, TRPC4 ctr inh 2 46%, TRPC6 block conf 54% and TRPC6 act confirm inactive.
`CN(C)C(C)(C)/C=C/C(O)(c1ccccc1)c1ccccc1` gave TRPC4 inh inactive, TRPC4 potent inactive, TRPC6 inh -8.04, TRPC4 act inactive, TRPC6 activator inactive, TRPC4 spec 2 inactive, TRPC4 spec inactive, HEK293 MPD ctr 2-1 -7.0%, HEK293 MPD ctr-1 0.3%, TRPC6 block conf 54.1% and TRPC6 act confirm inactive.
For CCN(CC)C(=O)CSc1nc2ccccc2c(=O)n1-c1cccc(OC)c1 the results were TRPC4 inh inactive, TRPC4 potent inactive, TRPC6 inh -5.9, TRPC4 act inactive, TRPC6 activator 12, HEK293 MPD ctr-2 158%, HEK293 MPD ctr 2-2 inactive, TRPC4/MOR mod 36%, TRPC4 ctr inh 2 inactive, TRPC6 block conf inactive and TRPC6 act confirm 73%.
`COc1ccc(OCC(O)CNC2CCCC2)cc1` (stereo unspecified) gave TRPC4 inh inactive, TRPC4 potent inactive, TRPC6 inh inactive, TRPC4 act inactive and TRPC6 activator inactive.
For O=C(c1ccccc1[N+](=O)[O-])n1cnc2ccccc21 the results were TRPC4 inh inactive, TRPC4 potent inactive, TRPC6 inh inactive, TRPC4 act inactive and TRPC6 activator inactive.
`CN1CCN(c2ccccc2NC(=O)c2ccc(N3CCCCC3)c([N+](=O)[O-])c2)CC1` gave TRPC4 inh inactive, TRPC4 potent inactive, TRPC6 inh -6.2, TRPC4 act inactive, TRPC6 activator inactive, HEK293 MPD ctr-2 -121%, HEK293 MPD ctr 2-2 inactive, TRPC4/MOR mod -31%, TRPC4 ctr inh 2 76%, TRPC6 block conf 44% and TRPC6 act confirm inactive.

Screening results (PubChem BioAssay)
